Test results as given in ChEMBL document CHEMBL4715925, “Sulfamoylbenzamide-based Capsid Assembly Modulators for Selective Inhibition of Hepatitis B Viral Replication” (ACS Med Chem Lett, 2021).

What was measured:
[1] = Cytotoxicity against human HepG2 2.2.15 cells assessed as reduction in cell viability incubated for 5 days by MTT assay; type: cell-based; details: time 5 day
Summary of the method: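 HepG2.2.15 cells were incubated with compound, then cell viability was measured. Mean ± SD of three independent experiments.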

Hepatitis B virus = test: Antiviral activity against Hepatitis B genotype D virus infected in HepG2 2.2.15 cells assessed as inhibition of viral DNA incubated for 5 days by qPCR analysis; type: functional, cell-based; details: HepG2 2.2.15, 120 h
Summary of the method: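 HepG2.2.15 cells were incubated with compound for 5 days. HBV DNA was then purified from the culture supernatant and quantified by real-time PCR.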

[2] = Selectivity index, ratio of CC50 for human […] cells to EC50 for Hepatitis B virus; type: toxicity; details: read-out: Ratio CC50/EC50
[3] = Volume of distribution at steady state in Sprague-Dawley rat at 5 mg/kg, iv by LC-MS/MS analysis; type: ADME, organism-based; details: in vivo, read-out: Vdss
Summary of the method: (§1)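 Male SD rats, 5 mg/kg given i.v. or p.o.; plasma concentration–time courses followed. Parameters: Tmax, Cmax, terminal T1/2, AUClast, AUC to infinity, total plasma clearance, Vss, oral bioavailability (Ft). Values are mean ± SD of at least three independent experiments.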

[4] = biological target: Voltage-gated inwardly rectifying potassium channel KCNH2 (Homo sapiens, UniProt Q12809); test: Inhibition of human ERG by fluorescence polarization assay
[5] = Metabolic stability in human liver microsomes assessed as compound remaining at 1 uM incubated for 30 mins by LC-MS/MS analysis; type: ADME, Microsome; details: read-out: Stabilty
Summary of the method: (§2)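 Phase-I stability in rat or human liver microsomes, given as % remaining after 30 min, with half-life also derived. n = 3, mean ± SD.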

Cytochrome P450 2D6 = Cytochrome P450 2D6 (Homo sapiens, UniProt P10635); test: Inhibition of human liver microsome CYP2D6 using dextromethorphan as substrate incubated for 20 mins by LC-MS/MS with HPLC analysis; type: ADME, microsomes
Summary of the method: (§3)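 Cocktail-substrate assay in human liver microsomes; IC50 reported for CYP1A2, 2C9, 2C19, 2D6 and 3A4. n = 3, mean ± SD.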

[6] = Metabolic stability in rat liver microsomes assessed as compound remaining at 1 uM incubated for 30 mins by LC-MS/MS analysis; type: ADME, Microsome; details: read-out: Stabilty; summary of the method: as §2
[7] = Half life in Sprague-Dawley rat at 5 mg/kg, po by LC-MS/MS analysis; type: ADME, organism-based; details: in vivo; summary of the method: as §1
[8] = AUC (0 to infinity) in Sprague-Dawley rat at 5 mg/kg, po by LC-MS/MS analysis; type: ADME, organism-based; set-up: time infinity, route oral, dose 5 mg/kg; details: in vivo; summary of the method: as §1
[9] = Oral bioavailability in Sprague-Dawley rat at 5 mg/kg by LC-MS/MS analysis; type: ADME, organism-based; details: in vivo; summary of the method: as §1
[10] = Tmax in Sprague-Dawley rat at 5 mg/kg, po by LC-MS/MS analysis; type: ADME, organism-based; details: in vivo; summary of the method: as §1
[11] = AUClast in Sprague-Dawley rat at 5 mg/kg, po by LC-MS/MS analysis; type: ADME, organism-based; set-up: time 0 - last, route oral, dose 5 mg/kg; details: in vivo; summary of the method: as §1
Cytochrome P450 2C19 = Cytochrome P450 2C19 (Homo sapiens, UniProt P33261); test: Inhibition of human liver microsome CYP2C19 using S-mephenytoin as substrate incubated for 20 mins by LC-MS/MS with HPLC analysis; type: ADME, microsomes; summary of the method: as §3
[12] = Protein binding in rat plasma at 5 uM incubated for 4 hrs by LC-MS/MS analysis; type: ADME, cell-free; details: read-out: PPB (converted)
[13] = AUC (0 to infinity) in Sprague-Dawley rat at 5 mg/kg, iv by LC-MS/MS analysis; type: ADME, organism-based; set-up: time infinity, route intravenous, dose 5 mg/kg; details: in vivo; summary of the method: as §1
[14] = Half life in Sprague-Dawley rat at 5 mg/kg, iv by LC-MS/MS analysis; type: ADME, organism-based; details: in vivo; summary of the method: as §1
[15] = Stability in rat plasma assessed as compound remaining at 5 uM incubated for 4 hrs by LC-MS/MS analysis; type: ADME, cell-free; details: read-out: Stabilty
Summary of the method: (§4)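 Incubated in rat or human plasma at 37 °C for 4 h; result is % compound remaining. n = 3, mean ± SD.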

[16] = AUClast in Sprague-Dawley rat at 5 mg/kg, iv by LC-MS/MS analysis; type: ADME, organism-based; set-up: route intravenous, time 0 - last, dose 5 mg/kg; details: in vivo; summary of the method: as §1
[17] = Protein binding in human plasma at 5 uM incubated for 4 hrs by LC-MS/MS analysis; type: ADME, cell-free; details: read-out: PPB (converted)
[18] = Clearance in Sprague-Dawley rat at 5 mg/kg, iv by LC-MS/MS analysis; type: ADME, organism-based; details: in vivo; summary of the method: as §1
Cytochrome P450 2C9 = Cytochrome P450 2C9 (Homo sapiens, UniProt P11712); test: Inhibition of human liver microsome CYP2C9 using tolbutamide as substrate incubated for 20 mins by LC-MS/MS with HPLC analysis; type: ADME, microsomes; summary of the method: as §3
Cytochrome P450 3A4 = Cytochrome P450 3A4 (Homo sapiens, UniProt P08684); test: Inhibition of human liver microsome CYP3A4 using […] as substrate incubated for 20 mins by LC-MS/MS with HPLC analysis; type: ADME, microsomes; summary of the method: as §3
Cytochrome P450 1A2 = biological target: T1, Cytochrome P450 1A2 (Homo sapiens, UniProt P05177); test: Inhibition of human liver microsome CYP1A2 using phenacetin as substrate incubated for 20 mins by LC-MS/MS with HPLC analysis; type: ADME, microsomes; summary of the method: as §3
T1 sequence (P05177 whole entry): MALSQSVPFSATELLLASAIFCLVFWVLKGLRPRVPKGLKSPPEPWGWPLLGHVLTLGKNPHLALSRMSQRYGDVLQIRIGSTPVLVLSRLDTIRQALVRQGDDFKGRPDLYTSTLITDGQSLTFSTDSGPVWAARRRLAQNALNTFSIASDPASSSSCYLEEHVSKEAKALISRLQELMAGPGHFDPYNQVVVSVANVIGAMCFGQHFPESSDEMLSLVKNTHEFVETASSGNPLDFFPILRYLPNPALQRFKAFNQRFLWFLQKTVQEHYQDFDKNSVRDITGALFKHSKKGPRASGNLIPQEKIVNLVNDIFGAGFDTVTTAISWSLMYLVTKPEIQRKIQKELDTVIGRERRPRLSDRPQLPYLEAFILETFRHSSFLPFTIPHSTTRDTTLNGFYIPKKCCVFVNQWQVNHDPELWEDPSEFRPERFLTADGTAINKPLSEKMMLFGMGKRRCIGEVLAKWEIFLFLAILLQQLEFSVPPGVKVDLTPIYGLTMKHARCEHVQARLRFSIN

[19] = Metabolic stability in rat liver microsomes assessed as half life at 1 uM incubated for 30 mins by LC-MS/MS analysis; type: ADME, Microsome; summary of the method: as §2
[20] = Stability in human plasma assessed as compound remaining at 5 uM incubated for 4 hrs by LC-MS/MS analysis; type: ADME, cell-free; details: read-out: Stabilty; summary of the method: as §4
[21] = Cmax in Sprague-Dawley rat at 5 mg/kg, po by LC-MS/MS analysis; type: ADME, organism-based; set-up: route oral, dose 5 mg/kg; details: in vivo; summary of the method: as §1
[22] = Metabolic stability in human liver microsomes assessed as half life at 1 uM incubated for 30 mins by LC-MS/MS analysis; type: ADME, Microsome; summary of the method: as §2

Voltage-gated inwardly rectifying potassium channel KCNH2, sequence (Q12809 whole entry): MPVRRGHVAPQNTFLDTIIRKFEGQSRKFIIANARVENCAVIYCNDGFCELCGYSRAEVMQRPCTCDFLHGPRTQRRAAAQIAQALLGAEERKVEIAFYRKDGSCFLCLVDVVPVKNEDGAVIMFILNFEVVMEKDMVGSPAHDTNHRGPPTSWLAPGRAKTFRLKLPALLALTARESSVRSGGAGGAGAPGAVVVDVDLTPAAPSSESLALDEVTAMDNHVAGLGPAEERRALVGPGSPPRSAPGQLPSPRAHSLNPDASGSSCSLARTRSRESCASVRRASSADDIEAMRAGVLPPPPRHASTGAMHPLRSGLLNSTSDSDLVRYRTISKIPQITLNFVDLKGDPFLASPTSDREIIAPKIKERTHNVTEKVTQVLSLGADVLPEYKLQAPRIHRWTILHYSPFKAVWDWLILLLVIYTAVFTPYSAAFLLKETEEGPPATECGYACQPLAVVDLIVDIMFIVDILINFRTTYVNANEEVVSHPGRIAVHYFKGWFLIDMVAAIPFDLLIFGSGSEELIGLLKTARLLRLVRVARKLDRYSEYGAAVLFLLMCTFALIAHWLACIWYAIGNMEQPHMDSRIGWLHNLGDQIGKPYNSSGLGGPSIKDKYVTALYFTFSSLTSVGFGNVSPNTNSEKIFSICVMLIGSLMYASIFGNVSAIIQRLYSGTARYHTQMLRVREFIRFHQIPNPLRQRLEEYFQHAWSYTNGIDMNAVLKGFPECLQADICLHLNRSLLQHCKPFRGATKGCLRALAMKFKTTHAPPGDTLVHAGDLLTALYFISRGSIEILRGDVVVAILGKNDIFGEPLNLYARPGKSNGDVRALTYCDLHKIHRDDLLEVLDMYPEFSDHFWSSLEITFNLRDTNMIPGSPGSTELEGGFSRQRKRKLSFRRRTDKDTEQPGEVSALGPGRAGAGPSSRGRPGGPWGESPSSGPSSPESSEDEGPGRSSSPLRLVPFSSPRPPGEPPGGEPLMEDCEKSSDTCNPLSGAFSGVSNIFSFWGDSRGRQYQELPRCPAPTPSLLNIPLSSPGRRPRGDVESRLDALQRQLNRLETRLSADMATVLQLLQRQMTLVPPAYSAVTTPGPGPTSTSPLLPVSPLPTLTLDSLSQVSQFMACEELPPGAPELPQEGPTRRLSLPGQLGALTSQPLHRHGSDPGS
Cytochrome P450 3A4, sequence (P08684 whole entry): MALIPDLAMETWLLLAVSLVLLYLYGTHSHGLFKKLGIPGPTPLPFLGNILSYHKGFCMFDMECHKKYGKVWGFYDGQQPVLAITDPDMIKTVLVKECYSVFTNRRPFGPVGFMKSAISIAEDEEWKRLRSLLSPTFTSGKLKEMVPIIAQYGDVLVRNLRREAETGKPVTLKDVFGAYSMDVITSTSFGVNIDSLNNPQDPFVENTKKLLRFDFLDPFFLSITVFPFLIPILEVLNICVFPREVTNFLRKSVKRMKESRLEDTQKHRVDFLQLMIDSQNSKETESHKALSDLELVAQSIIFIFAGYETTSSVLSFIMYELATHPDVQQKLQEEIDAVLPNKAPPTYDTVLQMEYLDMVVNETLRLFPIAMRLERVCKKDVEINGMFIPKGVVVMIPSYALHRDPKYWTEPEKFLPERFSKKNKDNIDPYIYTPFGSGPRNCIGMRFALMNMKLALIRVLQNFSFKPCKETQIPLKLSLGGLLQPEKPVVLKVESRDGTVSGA
Cytochrome P450 2C9, sequence (P11712 whole entry): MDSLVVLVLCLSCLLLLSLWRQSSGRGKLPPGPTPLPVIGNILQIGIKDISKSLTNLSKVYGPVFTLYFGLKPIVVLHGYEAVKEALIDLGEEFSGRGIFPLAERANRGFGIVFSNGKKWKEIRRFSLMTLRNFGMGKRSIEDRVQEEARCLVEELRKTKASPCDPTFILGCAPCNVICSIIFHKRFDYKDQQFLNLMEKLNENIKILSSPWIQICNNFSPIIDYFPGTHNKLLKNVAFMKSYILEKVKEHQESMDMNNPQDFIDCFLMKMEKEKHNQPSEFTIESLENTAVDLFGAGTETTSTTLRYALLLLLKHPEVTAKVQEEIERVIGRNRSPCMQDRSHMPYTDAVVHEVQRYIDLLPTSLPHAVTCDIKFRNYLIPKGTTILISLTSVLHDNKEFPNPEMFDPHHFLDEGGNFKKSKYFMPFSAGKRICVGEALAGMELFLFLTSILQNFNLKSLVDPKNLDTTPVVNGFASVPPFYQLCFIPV
Cytochrome P450 2C19, sequence (P33261 whole entry): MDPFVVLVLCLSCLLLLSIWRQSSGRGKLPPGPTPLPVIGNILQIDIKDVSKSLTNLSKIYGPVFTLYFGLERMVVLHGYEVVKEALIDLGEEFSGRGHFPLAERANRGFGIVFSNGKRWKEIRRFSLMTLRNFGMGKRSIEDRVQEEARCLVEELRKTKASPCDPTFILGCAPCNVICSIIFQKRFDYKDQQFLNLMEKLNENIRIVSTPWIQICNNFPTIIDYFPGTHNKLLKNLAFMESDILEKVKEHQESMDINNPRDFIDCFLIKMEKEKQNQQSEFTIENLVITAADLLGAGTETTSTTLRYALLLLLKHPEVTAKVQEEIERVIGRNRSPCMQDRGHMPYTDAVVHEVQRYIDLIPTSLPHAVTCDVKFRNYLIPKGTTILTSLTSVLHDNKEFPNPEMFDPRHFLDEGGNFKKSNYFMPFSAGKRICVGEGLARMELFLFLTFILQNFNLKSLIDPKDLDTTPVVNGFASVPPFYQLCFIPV
Cytochrome P450 2D6, sequence (P10635 whole entry): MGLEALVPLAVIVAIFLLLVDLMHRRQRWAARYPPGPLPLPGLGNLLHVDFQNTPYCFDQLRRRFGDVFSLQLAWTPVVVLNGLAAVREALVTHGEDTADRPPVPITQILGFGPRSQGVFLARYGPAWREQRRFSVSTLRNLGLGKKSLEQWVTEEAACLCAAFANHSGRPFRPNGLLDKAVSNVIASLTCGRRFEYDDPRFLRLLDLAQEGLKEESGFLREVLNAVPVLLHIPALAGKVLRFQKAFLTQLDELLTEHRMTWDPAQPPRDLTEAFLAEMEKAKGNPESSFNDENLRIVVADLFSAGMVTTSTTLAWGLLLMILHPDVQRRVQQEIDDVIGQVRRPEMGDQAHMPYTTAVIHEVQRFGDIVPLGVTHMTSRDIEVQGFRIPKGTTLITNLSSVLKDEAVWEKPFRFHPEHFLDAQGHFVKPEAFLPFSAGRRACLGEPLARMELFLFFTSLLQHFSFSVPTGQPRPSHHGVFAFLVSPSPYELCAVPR

Q: For Nc1cc(F)c(S(=O)(=O)N2CCC(O)CC2)cc1C(=O)Nc1ccc(C(F)(F)F)c(Cl)c1, which CC50 at 120 h [1] is on record?
A: The CC50 at 120 h was 8.7 µM.

Q: What about the EC50 (Hepatitis B virus) of the same molecule?
A: Its EC50 is over 3.3 µM.

Q: Which CC50 at 120 h [1] does the source give for Nc1cc(F)c(S(=O)(=O)N2CCC(O)CC2)cc1C(=O)Nc1cc(F)c(F)c(F)c1 here?
A: Its CC50 at 120 h is 19.7 µM.

Q: And the selectivity ratio [2]?
A: The selectivity ratio was 73.

Q: And the EC50 (Hepatitis B virus)?
A: Its EC50 is 0.27 µM.

Q: Which CC50 at 120 h [1] does the source give for Nc1cc(F)c(S(=O)(=O)N2CCC(O)CC2)cc1C(=O)Nc1ccc(F)c(Cl)c1 here?
A: Its CC50 at 120 h is 18.5 µM.

Q: And the selectivity ratio [2]?
A: Its selectivity ratio is 22.3.

Q: What about the EC50 (Hepatitis B virus) of the same molecule?
A: Its EC50 is 0.83 µM.

Q: Which CC50 at 120 h [1] does the source give for Nc1cc(F)c(S(=O)(=O)N2CCC(O)CC2)cc1C(=O)Nc1ccc(Cl)c(C(F)(F)F)c1 here?
A: The CC50 at 120 h was 17.8 µM.

Q: What about the EC50 (Hepatitis B virus) of the same molecule?
A: The EC50 was over 3.3 µM.

Q: Which results are given for Nc1cc(F)c(S(=O)(=O)N2CCC(O)CC2)cc1C(=O)Nc1ccc(Cl)c(C(F)F)c1?
A: CC50 at 120 h [1]: 30.1 µM; EC50 (Hepatitis B virus): > 3.3 µM

Q: With Nc1cc(F)c(S(=O)(=O)N2CCC(O)CC2)cc1C(=O)Nc1ccc(F)c(C(F)F)c1 as the molecule, how does the Vd [3] read?
A: The Vd was 3.59 L/kg.

Q: What about the IC50 [4] of the same molecule?
A: The IC50 was over 10 µM.

Q: What about the remaining at 0.5 h, 1 µM [5] of the same molecule?
A: Its remaining at 0.5 h, 1 µM is 40.5%.

Q: And the IC50 (Cytochrome P450 2D6)?
A: The IC50 was 26.7 µM.

Q: What about the remaining at 0.5 h, 1 µM [6] of the same molecule?
A: Its remaining at 0.5 h, 1 µM is 54.1%.

Q: What about the half-life [7] of the same molecule?
A: Its half-life is 5.16 h.

Q: What about the AUC(0-inf) [8] of the same molecule?
A: The AUC(0-inf) was 1230 ng·h/mL.

Q: And the bioavailability [9]?
A: Its bioavailability is 49.9%.

Q: What about the Tmax [10] of the same molecule?
A: The Tmax was 1.33 h.

Q: What about the AUC(0-t) [11] of the same molecule?
A: The AUC(0-t) was 1150 ng·h/mL.

Q: What about the IC50 (Cytochrome P450 2C19) of the same molecule?
A: Its IC50 is 19 µM.

Q: And the fraction unbound at 4 h, 5 µM [12]?
A: Its fraction unbound at 4 h, 5 µM is 0.108.

Q: What about the AUC(0-inf) [13] of the same molecule?
A: The AUC(0-inf) was 2330 ng·h/mL.

Q: And the CC50 at 120 h [1]?
A: Its CC50 at 120 h is 47.5 µM.

Q: What about the half-life [14] of the same molecule?
A: The half-life was 2.55 h.

Q: And the remaining at 4 h, 5 µM [15]?
A: Its remaining at 4 h, 5 µM is 99.6%.

Q: What about the AUC(0-t) [16] of the same molecule?
A: Its AUC(0-t) is 2310 ng·h/mL.

Q: And the fraction unbound at 4 h, 5 µM [17]?
A: Its fraction unbound at 4 h, 5 µM is 0.029.

Q: And the clearance [18]?
A: The clearance was 36 mL/min/kg.

Q: What about the selectivity ratio [2] of the same molecule?
A: Its selectivity ratio is 164.

Q: What about the EC50 (Hepatitis B virus) of the same molecule?
A: Its EC50 is 0.29 µM.

Q: And the IC50 (Cytochrome P450 2C9)?
A: The IC50 was 25.2 µM.

Q: What about the IC50 (Cytochrome P450 3A4) of the same molecule?
A: The IC50 was 20.8 µM.

Q: And the IC50 (Cytochrome P450 1A2)?
A: Its IC50 is 45.5 µM.

Q: What about the half-life at 1 µM [19] of the same molecule?
A: The half-life at 1 µM was 0.488 h.

Q: What about the remaining at 4 h, 5 µM [20] of the same molecule?
A: The remaining at 4 h, 5 µM was 100%.

Q: And the Cmax [21]?
A: Its Cmax is 280 ng/mL.

Q: And the half-life at 1 µM [22]?
A: The half-life at 1 µM was 0.51 h.

Q: What does the source list for Nc1cc(F)c(S(=O)(=O)N2CCC(O)CC2)cc1C(=O)Nc1ccc(Cl)c(Cl)c1?
A: CC50 at 120 h [1]: 20.4 µM; selectivity ratio [2]: 9.9; EC50 (Hepatitis B virus): 2.07 µM

Q: With N#Cc1cc(NC(=O)c2cc(S(=O)(=O)N3CCC(O)CC3)c(F)cc2N)ccc1Cl as the molecule, how does the CC50 at 120 h [1] read?
A: Its CC50 at 120 h is over 900 µM.

Q: What about the EC50 (Hepatitis B virus) of the same molecule?
A: The EC50 was over 3.3 µM.
